ChEMBL document CHEMBL4118164, “Discovery of (E)-1-amino-4-phenylbut-3-en-2-ol derivatives as novel neuraminidase inhibitors” (Bioorg Med Chem Lett, 2018)

target: Neuraminidase (Influenza A virus, UniProt B4URF0); assay: Inhibition of Influenza A H1N1 virus neuraminidase activity preincubated for 2 mins followed by MUNANA substrate addition measured after 30 mins by […]
Outline: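 Test compounds were dissolved in DMSO as stock solutions and diluted with assay buffer to four concentrations, spaced tenfold apart. Neuraminidase inhibition was measured with a commercial neuraminidase-inhibitor screening kit using a fluorescent read-out. IC50 values are means of three or more experiments.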

Neuraminidase, sequence (B4URF0 whole entry): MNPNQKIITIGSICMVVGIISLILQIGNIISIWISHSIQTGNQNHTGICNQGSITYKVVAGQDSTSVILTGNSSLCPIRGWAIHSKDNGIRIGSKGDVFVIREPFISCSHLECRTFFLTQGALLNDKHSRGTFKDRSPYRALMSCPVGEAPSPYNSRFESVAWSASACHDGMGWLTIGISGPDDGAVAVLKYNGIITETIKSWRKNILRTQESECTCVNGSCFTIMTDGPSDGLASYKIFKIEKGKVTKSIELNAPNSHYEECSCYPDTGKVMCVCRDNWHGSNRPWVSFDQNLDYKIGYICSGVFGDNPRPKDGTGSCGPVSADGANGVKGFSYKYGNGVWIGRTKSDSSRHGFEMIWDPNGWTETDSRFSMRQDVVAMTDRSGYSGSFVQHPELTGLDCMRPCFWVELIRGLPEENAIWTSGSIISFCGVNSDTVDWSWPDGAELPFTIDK

Structure (SMILES) | IC50 [µM]
COC(=O)c1ccc(C(=O)NCC(/C=C/c2ccccc2)OC(=O)c2ccc(C(=O)OC)cc2)cc1 (stereo unspecified) | 40.5
OC(/C=C/c1ccccc1)CN(Cc1ccccc1)Cc1ccccc1 (stereo unspecified) | 41.5
N#Cc1ccc(CN(Cc2ccc(C#N)cc2)CC(O)/C=C/c2ccccc2)cc1 (stereo unspecified) | 49.8
O=S(=O)(NCC(O)/C=C/c1ccccc1)c1ccc(OCc2ccccc2)cc1 (stereo unspecified) | 11.1
N#Cc1ccc(C(=O)NCC(/C=C/c2ccccc2)OC(=O)c2ccc(C#N)cc2)cc1 (stereo unspecified) | 33
Cc1ccc(CN(Cc2ccc(C)cc2)CC(O)/C=C/c2ccccc2)cc1 (stereo unspecified) | 50.7
O=S(=O)(NCC(O)/C=C/c1ccccc1)c1ccc(Cl)cc1 (stereo unspecified) | 9.2
COc1cccc(C(O)CN)c1 (stereo unspecified) | 6100
CC(C)(C)OC(=O)/N=C(\NCC(O)/C=C/c1ccccc1)NC(=O)OC(C)(C)C (stereo unspecified) | 103
N#Cc1ccc(S(=O)(=O)NCC(O)/C=C/c2ccccc2)cc1 (stereo unspecified) | 11.4
O=S(=O)(NCC(O)/C=C/c1ccccc1)c1ccccc1 (stereo unspecified) | 7.6
O=S(=O)(NCC(O)/C=C/c1ccccc1)c1ccc(Br)cc1 (stereo unspecified) | 9.4
NCC(O)c1ccsc1 (stereo unspecified) | 8900
NCC(O)/C=C/c1ccccc1 (stereo unspecified) [listing 1 of 2 here] | 207
CC(C)(C)OC(=O)NCC(O)/C=C/c1ccccc1 (stereo unspecified) | 106
NCC(O)/C=C/c1ccccc1 (stereo unspecified) [listing 2 of 2 here] | 214
Cc1ccc(S(=O)(=O)NCC(O)/C=C/c2ccccc2)cc1 (stereo unspecified) | 7.6
COc1ccc(S(=O)(=O)NCC(O)/C=C/c2ccccc2)cc1 (stereo unspecified) | 6.4
COc1cccc(S(=O)(=O)NCC(O)/C=C/c2ccccc2)c1 (stereo unspecified) | 7.2
OC(/C=C/c1ccccc1)CN(Cc1ccc(C(F)(F)F)cc1)Cc1ccc(C(F)(F)F)cc1 (stereo unspecified) | 32.8
NCC(O)c1ccccc1 (stereo unspecified) | 870
COc1ccccc1C(O)CN (stereo unspecified) | 5200
COc1ccccc1S(=O)(=O)NCC(O)/C=C/c1ccccc1 (stereo unspecified) | 8
Cc1ccc(C(=O)NCC(/C=C/c2ccccc2)OC(=O)c2ccc(C)cc2)cc1 (stereo unspecified) | 61.5
COC(=O)c1ccc(S(=O)(=O)NCC(O)/C=C/c2ccccc2)cc1 (stereo unspecified) | 13.3
O=S(=O)(NCC(O)/C=C/c1ccccc1)c1ccc(F)cc1 (stereo unspecified) | 7.9
